Screens from PubChem.
TRPC4 agonist – activators of mouse TRPC4 channel, primary screen, Fluo4 calcium, HEK293 TRPC4beta/mu-opioid cells; Short transient receptor potential channel 4 (Mus musculus), Q9QUQ5; Fluo4 calcium fluorescence; hits give high values; B-score at 10 µM; 310,000 compounds, 0.49% hits;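 active = B-score above 5 SD of library B-scores, and initial fluorescence ratio not above library mean plus 5 SD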;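 also: positive B-score marks a calcium rise read as TRPC4 activation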
Target sequence (Q9QUQ5 whole entry, looked up): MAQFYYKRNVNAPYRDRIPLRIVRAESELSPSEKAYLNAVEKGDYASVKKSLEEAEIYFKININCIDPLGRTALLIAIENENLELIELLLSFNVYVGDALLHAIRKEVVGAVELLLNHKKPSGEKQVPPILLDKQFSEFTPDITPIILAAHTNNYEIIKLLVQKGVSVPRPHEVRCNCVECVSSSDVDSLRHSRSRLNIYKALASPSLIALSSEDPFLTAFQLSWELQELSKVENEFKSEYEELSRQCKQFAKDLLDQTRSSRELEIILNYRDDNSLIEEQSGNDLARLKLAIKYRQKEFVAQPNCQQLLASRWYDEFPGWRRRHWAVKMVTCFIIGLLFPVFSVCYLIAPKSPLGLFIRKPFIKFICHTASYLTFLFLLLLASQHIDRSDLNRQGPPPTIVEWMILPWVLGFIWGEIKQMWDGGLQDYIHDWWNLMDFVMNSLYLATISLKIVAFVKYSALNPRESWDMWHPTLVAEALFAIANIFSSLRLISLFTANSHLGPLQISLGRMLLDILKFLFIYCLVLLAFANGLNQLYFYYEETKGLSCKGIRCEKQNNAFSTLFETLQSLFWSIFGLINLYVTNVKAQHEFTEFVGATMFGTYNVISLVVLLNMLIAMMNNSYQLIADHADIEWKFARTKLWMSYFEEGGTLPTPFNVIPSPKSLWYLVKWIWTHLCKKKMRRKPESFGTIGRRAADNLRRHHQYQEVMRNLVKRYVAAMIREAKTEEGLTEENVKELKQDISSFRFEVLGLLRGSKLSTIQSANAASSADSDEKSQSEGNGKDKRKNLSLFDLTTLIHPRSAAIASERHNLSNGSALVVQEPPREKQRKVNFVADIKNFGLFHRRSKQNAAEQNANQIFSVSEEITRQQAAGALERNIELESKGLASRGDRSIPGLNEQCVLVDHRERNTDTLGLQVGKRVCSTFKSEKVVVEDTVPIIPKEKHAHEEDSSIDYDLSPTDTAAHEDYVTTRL
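system = HEK293 cells stably co-expressing mouse TRPC4beta and mu-opioid receptor | schedule = Fluo4 dye loading 45 min at room temperature, 110 s recording | measure = B-scored integrated calcium fluorescence ratio | signal = Fluo4 calcium-sensitive dye fluorescence, kinetic, 1 Hz baseline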
TRPC4 PAM – positive allosteric modulators of TRPC4, primary screen, cell-based, mouse TRPC4beta, HEK293 mu-opioid, Fluo-4 calcium. B-score at 10 µM. DAMGO EC20, Fluo-4 Ca2+ flux; hits give high values. 310,000 compounds, 0.42% hits. AID 2227, 2009. Short transient receptor potential channel 4 (Mus musculus), Q9QUQ5;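 active = B-score of calcium response area above 5 SD of library B-scores, with initial fluorescence ratio within 5 SD of library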;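 also: B-score of integrated fluorescence ratio over time as area under calcium response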
TRPC6 inh – mouse TRPC6 channel inhibitors, primary screen, cell-based, HEK293, membrane potential dye. ACh-evoked depolarization; hits give low values. AID 2553, 2010. 310,000 compounds, 1.1% hits. B-score at 10 µM. Short transient receptor potential channel 6 (Mus musculus), Q61143;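 active = B-score under library mean minus 3 SD, initial fluorescence not abnormally high, positive integrated signal ratio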;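 also: B-score derived from integrated fluorescence ratio over the kinetic read; more negative B-score means stronger inhibition of depolarization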
TRPC4 inh – inhibitors of mouse TRPC4 channel, primary screen, Fluo4 calcium, HEK293 TRPC4beta/mu-opioid cells | Short transient receptor potential channel 4 (Mus musculus), Q9QUQ5 | DAMGO-evoked Fluo4 calcium flux; hits give low values | B-score at 10 µM | 300,000 compounds, 0.39% hits | AID 2247, 2010;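 active = B-score over 3 SD under the library average, no early fluorescence shift, positive overall ratio signal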
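Assay system: HEK293 cells with stable TRPC4beta plus mu-opioid receptor expression; Probe or stimulus: DAMGO in two steps, submaximal then maximal; Dosing: single-point compound dosing; Measured by: Fluo4 calcium-dye fluorescence, kinetic read; Read-out basis: B score from integrated Fluo4 fluorescence ratio.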
TRPC6 activator – mouse TRPC6 channel activators, primary screen, cell-based, HEK293, membrane potential dye. HEK293-TRPC6 membrane potential dye fluorescence; hits give high values. B-score at 10 µM. 310,000 compounds, 0.13% hits. AID 2550, 2010;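 active = B-score of the integrated fluorescence ratio above library mean plus 3 SD, and starting fluorescence ratio within library mean plus 5 SD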;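 also: higher score means more depolarization so channel activation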
TRPC4 sel inh 2 – second check of whether TRPC6 inhibitors also affect mouse TRPC4. AID 2776. shares compounds with TRPC6 inh. inhibition, % at 10 µM. HEK293 TRPC4/MOR, membrane potential dye fluorescence; channel activated by saturating DAMGO dose. 920 compounds, 42% hits;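 active = compounds whose fluorescence signal differed from control wells by over 3 SD, either direction, in both duplicate plates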
TRPC4 spec – mouse TRPC4 modulation by TRPC6 hits, confirmation, selectivity assay for TRPC6 inhibitor project, cell-based, HEK293 TRPC4/mu-opioid, membrane potential dye | membrane potential fluorescence | shares compounds with TRPC6 inh | 920 compounds, 61% hits | AID 2777, 2010 | activity change, negative = inhibition, % at 10 µM;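 active = rise or fall in signal beyond 3 SD of buffer-only wells in both replicate plates, either sign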;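 also: integrated kinetic ratio of fluorescence range over baseline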
HEK293 MPD ctr 2-1 – nonspecific membrane potential effects, parental HEK293, confirmation, counter-screen for TRPC6 inhibitor project, cell-based, second counter screen. shares compounds with TRPC6 inh. parental HEK293 membrane potential dye fluorescence; maximal acetylcholine challenge after compound addition. signal change vs control, % at 10 µM. 920 compounds, 31% hits;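 active = membrane potential signal moving either way by over 3 SD of the maximum-effect control, in both duplicate plates, meaning non-specific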
HEK293 MPD ctr-1 – membrane potential modulation in parental HEK293, confirmation, counter-screen for TRPC6 inhibitor project, cell-based; shares compounds with TRPC6 inh; parental HEK293 membrane potential dye fluorescence; membrane potential signal change, % at 10 µM; 920 compounds, 60% hits; AID 2780, 2010;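 active = membrane potential signal shifting up or down by more than 3 SD of buffer-only wells, on both duplicate plates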
HEK293 MPD ctr-2 – parental HEK293 membrane potential modulation, confirmation, counter-screen for TRPC6 modulator project, cell-based; shares compounds with TRPC6 inh; membrane potential dye fluorescence; membrane potential signal change, % at 10 µM; 2,400 compounds, 51% hits; AID 488924, 2010;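 active = membrane potential signal moves up or down beyond 5 SD from buffer-only wells, on both duplicate plates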
HEK293 MPD ctr 2-2 – second check of TRPC6 modulator effects in parental HEK293 cells. AID 488926. membrane potential dye fluorescence; after compound, maximal acetylcholine stimulation. inhibition, % at 10 µM. 2,400 compounds, 14% hits. shares compounds with TRPC6 inh;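 active = membrane potential signal drops by more than 5 SD from the mean control signal, in both duplicate plates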;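 also: plate controls were acetylcholine ECmax control wells for no effect and buffer only wells for full effect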
TRPC4 ctr mod – TRPC4 modulation by TRPC6 hit compounds, confirmation, selectivity assay for TRPC6 modulator project, cell-based, HEK293 TRPC4/mu-opioid, membrane potential dye, mouse; shares compounds with TRPC6 inh; membrane potential fluorescence; percent change from control (negative = decrease, positive = increase), % at 10 µM; 2,400 compounds, 69% hits; AID 488927, 2010;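 active = membrane potential signal moved up or down beyond 5 SD of buffer control wells, in both duplicate plates, actives on both sides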;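 also: plate controls were assay buffer wells for no effect and DAMGO maximal-effect wells for full effect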
TRPC4 ctr inh 2 – mouse TRPC4 off-target activity of TRPC6 modulators, second screen. 2,400 compounds, 55% hits. AID 488928. shares compounds with TRPC6 inh. HEK293 TRPC4/mu-opioid, membrane potential dye fluorescence; stimulated with maximal-effect DAMGO. inhibition, % at 10 µM;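 active = drop in membrane potential signal beyond 5 SD of the control wells in both duplicate plates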;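 also: TRPC4 counter screen for TRPC6 hits run under conditions tuned for TRPC6 not TRPC4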
TRPC6 block conf – mouse TRPC6 channel inhibitors, confirmation, HEK293 cells, membrane potential dye, duplicate | ACh-evoked depolarization | 3,300 compounds, 43% hits | inhibition, % at 10 µM | shares compounds with TRPC6 inh | AID 488960, 2010;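 active = fluorescence ratio falls more than 5 SD below the full-stimulation control mean, in both duplicate runs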;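 also: integrated fluorescence ratio of peak minus minimum over baseline after agonist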
TRPC6 act conf – mouse TRPC6 channel activators, confirmation, HEK293 cells, membrane potential dye, duplicate. shares compounds with TRPC6 inh. HEK293-TRPC6 membrane potential dye fluorescence, FDSS. activation, % at 10 µM. 2,800 compounds, 11% hits. AID 488961, 2010;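 active = ratio signal rise beyond 5 SD above unstimulated control wells' mean, seen in both duplicate runs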;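 also: plate controls were buffer EC0 wells for no effect and acetylcholine ECmax response for full effect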
Numbers without * were called inactive; i = inactive; x = no result given. Sampled rows, rich in hits. Any-hit rate of the full collection: about 2.3%.

SMILES | TRPC4 agonist | TRPC4 PAM | TRPC6 inh | TRPC4 inh | TRPC6 activator | HEK293 MPD ctr-2 | HEK293 MPD ctr 2-2 | TRPC4 ctr mod | TRPC4 ctr inh 2 | TRPC6 block conf | TRPC6 act conf | others
COc1ccc(Oc2c(C(F)(F)F)oc3cc(OCC(=O)O)ccc3c2=O)cc1 | i | i | -5.2* | i | i | i | i | i | i | i | i
COc1ccc2oc(C(=O)OCC(=O)N(C)c3c(N)n(Cc4ccccc4)c(=O)[nH]c3=O)c(C)c2c1 | i | i | i | i | i | x | x | x | x | x | x
COc1cc(N2CCCC2)c(OC)cc1C=O | i | i | -7.9* | i | i | x | x | x | x | i | i | TRPC4 sel inh 2=i;TRPC4 spec=i;HEK293 MPD ctr 2-1=250%*;HEK293 MPD ctr-1=i
CCOC(=O)C1CCCN(C(=O)c2cnn3c(C(F)F)cc(-c4ccc(C)cc4)nc23)C1 (stereo not given) | i | i | -6.2* | i | i | 156%* | i | 37%* | i | i | x
CCOc1cc(/C=C2/C(=O)ON=C2C)cc(Br)c1O | i | i | i | i | i | x | x | x | x | x | x
CCCCn1c(N)c(N(CC)C(=O)CSCC(=O)Nc2ccc(OC)cc2)c(=O)[nH]c1=O | i | i | i | i | i | x | x | x | x | x | x
COC(=O)c1cc(COC(=O)c2nc3nccc(C)n3n2)oc1C | i | i | i | i | i | x | x | x | x | x | x
CCN1CCN(CCCNC(=O)c2ccc(NC(=O)C3=C(C)OCCS3)cc2)CC1 | i | i | i | i | i | x | x | x | x | x | x
COc1ccc(Cl)cc1N1C(=O)CC(Sc2ccccc2N)C1=O (stereo not given) | i | i | i | i | i | x | x | x | x | x | x
CCOC(=O)C1=C(C)NC(C)=C(C(=O)OCC)C1c1sccc1C | i | i | -5.4* | i | i | i | i | i | 40%* | i | i
CC(=O)c1ccc2cccc3c2c1N=CN3C | i | i | -8.9* | i | i | -146%* | 68%* | -66%* | 50%* | 50%* | i
Cc1csc2ncnc(NCCc3ccccn3)c12 | i | i | i | i | i | x | x | x | x | x | x
CNC(=S)NCCc1cc2c(OC)ccc(OC)c2[nH]c1=O | i | i | i | i | i | x | x | x | x | x | x
CCN(CC)CCCNC(=O)c1ccc(CS(=O)(=O)c2ccccc2OC)o1 | i | i | i | i | i | x | x | x | x | x | x
COc1ccc(NC(=O)CCCCCN2C(=O)[C@@H]3Cc4ccccc4CN3C2=O)cc1Cl | i | i | -7.4* | i | i | i | i | i | i | i | i
CCN(CC)CCNC(=O)c1ccc(NC(=O)c2ccc3c(c2)CCC3)cc1 | i | i | -9.5* | i | 12* | 217%* | i | 29%* | i | 69%* | 160%*
CC(C)N(c1ccccc1)c1ccc(NC(=S)NCCN(C)C)cc1 | i | i | -6.6* | i | i | i | i | i | 40%* | 46%* | i
COc1cccc(OC)c1OCCNCC1COc2ccccc2O1 (stereo not given) | i | i | -5.6* | i | i | 144%* | i | 27%* | 38%* | i | x
CN1CCN(C(=O)c2cccc(S(=O)(=O)N3CCCCC3)c2)CC1 | i | i | i | i | i | x | x | x | x | x | x
CC(C)(C)C(=O)O/N=C(\N)Cc1ccc(-c2csnn2)cc1 | i | i | i | i | i | x | x | x | x | x | x
Cc1ccccc1-n1nc(C(=O)c2cccs2)cc(-c2nc3ccccc3[nH]2)c1=N | i | i | -11* | i | i | x | x | x | x | i | i | TRPC4 sel inh 2=66%*;TRPC4 spec=-9.6%*;HEK293 MPD ctr 2-1=i;HEK293 MPD ctr-1=i
CC(C)CCn1c(O)c(N=NC(=O)c2ccco2)c2ccccc21 | i | i | i | i | i | x | x | x | x | x | x
COc1ccc(/C=C(/NC(=O)c2ccccc2OC)C(=O)Nc2ccc(C(=O)O)cc2)cc1 | i | i | i | i | i | x | x | x | x | x | x
COC(=O)c1ccc(N2CCN(C)CC2)c(NC(=O)c2cccnc2)c1 | 50* | i | -8.5* | i | i | -444%* | 84%* | -76%* | 56%* | 55%* | i
